# ROMK mod: ROMK potassium channel modulators, primary screen, cell-based, thallium flux, MLSMR library | B-score at 10 µM | AID 1918, 2009 | hit rate 2% among 130,000 | Tet-inducible ROMK, thallium flux fluorescence; actives lie on both sides | ATP-sensitive inward rectifier potassium channel 1 (Homo sapiens), P48048;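 active = signal ratio slope over the read window, or its plate-corrected B-score, at least 3 SD from the plate mean, either direction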;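 also: B-score of the F/F0 ratio slope over 7 to 12 s after thallium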
# KCC2 mod: KCC2 cotransporter modulators, thallium flux, primary screen, cell-based, HEK293 KCC2, FluoZin-2 fluorescence, MLSMR | B-score of Tl+ flux slope (higher = more flux/activation; lower = inhibition) at 10 µM | hit rate 2.2% among 190,000 | KCC2 cells, thallium flux FluoZin-2 fluorescence | Solute carrier family 12 member 5 (Homo sapiens), Q9H2X9 | AID 1456, 2008;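 active = thallium flux slope and its plate-corrected score both differing from the plate sample mean at a set confidence after two filtering rounds, in either direction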;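 also: slope of fluorescence scaled to starting intensity during 10 to 20 s after thallium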
# Target sequence (Q9H2X9 whole entry, looked up): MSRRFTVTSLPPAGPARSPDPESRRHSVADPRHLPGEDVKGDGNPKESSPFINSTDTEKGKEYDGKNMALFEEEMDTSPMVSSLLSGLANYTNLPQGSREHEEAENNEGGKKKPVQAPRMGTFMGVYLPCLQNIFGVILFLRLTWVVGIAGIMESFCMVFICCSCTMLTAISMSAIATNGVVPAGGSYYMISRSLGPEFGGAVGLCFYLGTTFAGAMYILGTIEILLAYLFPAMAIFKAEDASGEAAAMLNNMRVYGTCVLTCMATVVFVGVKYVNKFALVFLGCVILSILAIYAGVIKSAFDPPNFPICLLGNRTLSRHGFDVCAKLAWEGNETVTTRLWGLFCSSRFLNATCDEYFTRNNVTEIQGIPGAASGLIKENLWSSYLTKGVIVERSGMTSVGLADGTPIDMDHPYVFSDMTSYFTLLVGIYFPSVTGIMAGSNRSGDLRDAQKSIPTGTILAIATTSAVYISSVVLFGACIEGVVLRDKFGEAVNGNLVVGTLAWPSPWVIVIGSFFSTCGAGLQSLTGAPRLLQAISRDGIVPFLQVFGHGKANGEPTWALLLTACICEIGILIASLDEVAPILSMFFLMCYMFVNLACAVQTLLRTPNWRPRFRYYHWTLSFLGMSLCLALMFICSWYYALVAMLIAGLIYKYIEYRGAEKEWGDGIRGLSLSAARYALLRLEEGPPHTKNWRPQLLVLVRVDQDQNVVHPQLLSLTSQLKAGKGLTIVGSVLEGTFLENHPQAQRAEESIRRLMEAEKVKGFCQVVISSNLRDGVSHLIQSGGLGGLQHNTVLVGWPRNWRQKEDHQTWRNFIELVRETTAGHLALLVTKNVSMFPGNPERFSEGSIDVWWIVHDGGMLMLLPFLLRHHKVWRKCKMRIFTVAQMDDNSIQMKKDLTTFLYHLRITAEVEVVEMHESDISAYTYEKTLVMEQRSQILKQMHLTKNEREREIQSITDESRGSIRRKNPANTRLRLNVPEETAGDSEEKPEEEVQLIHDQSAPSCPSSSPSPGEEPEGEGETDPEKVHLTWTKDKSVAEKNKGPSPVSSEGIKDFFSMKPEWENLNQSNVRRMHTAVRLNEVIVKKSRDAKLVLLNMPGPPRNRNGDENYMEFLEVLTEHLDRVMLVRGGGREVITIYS
# RBBP9 inh: human RBBP9 inhibitors, primary screen, biochemical, fluorescence polarization, FP-Rh probe, HTS; AID 1515, 2009; inhibition, % at 7.94 µM; recombinant RBBP9; Serine hydrolase RBBP9 (Homo sapiens), O75884; hit rate 0.2% among 220,000;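 active = inhibition above the campaign mean of all tested compounds plus 3 SD, cut at about 14% in these data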;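 also: plate controls were DMSO wells with RBBP9 for no effect and wells lacking RBBP9 protein for full effect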
#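 System: RBBP9 protein | Quantity: 2.5 µM RBBP9 dispensing solution, before mixing | Reagent: FP-Rh probe, 375 nM dispensing solution | Timing: Enzyme-compound preincubation 30 min, then probe labeling 45 min, 25 °C | Measured by: Fluorescence polarization | Read-out: % inhibition | Replication: One well per compound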
# WT yeast gro inh: growth inhibition of WT strain, primary screen, mitochondrial fusion inhibitor project, WT and mutant strains, chemical genetic; mitochondrial fusion phenotypic screen; inhibition, % at 10 µM; hit rate 2.1% among 190,000; AID 1362, 2008; in the data active = inhibition above about 58%; tested in S. cerevisiae
# NCF1 inh: p47phox/p22phox peptide binding inhibitors, primary screen, biochemical, uHTS, NADPH oxidase regulatory subunit; Neutrophil cytosol factor 1 (Homo sapiens), P14598; fluorescence polarization, 2 h; inhibition, % at 24.7 µM; hit rate 0.53% among 220,000; AID 1274, 2008;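 active = inhibition above about 30%, limit read from the data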;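 also: 0% = p47phox with labelled peptide and 100% = labelled peptide alone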
# 14-3-3 Bad PPI: inhibitors of 14-3-3 zeta/Bad binding, primary screen, biochemical, TR-FRET, bovine 14-3-3 zeta; inhibition, % at 21.7 µM; 14-3-3 protein zeta/delta (Bos taurus), P63103; AID 781, 2007; hit rate 0.71% among 220,000; TR-FRET 14-3-3zeta/Dy647-pBad peptide displacement, 1 h;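 active = inhibition above about 70%, limit read from the data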;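 also: 0% = full 14-3-3 plus peptide FRET controls and 100% = background without 14-3-3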
# ROMK hit retest: ROMK channel modulator hit retest, confirmation, cell-based, thallium flux, duplicate, resupplied hits. AID 1917, 2009. fluorescence ratio; hits give low values. shares compounds with ROMK mod. hit rate 54% among 3,000. normalized thallium flux (F/F0 slope) at 10 µM;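 active = Flux at 10 µM at least 3 SD below or above vehicle control mean in one or both replicates; inconclusive = no clear call, values can overlap the other calls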
# * = called active by the depositor; ? = inconclusive; . = no result shown. Sampled rows, rich in hits. Any-hit rate of the full collection: about 5.8%.
SMILES,ROMK mod,KCC2 mod,RBBP9 inh,WT yeast gro inh,NCF1 inh,14-3-3 Bad PPI,ROMK hit retest
CC(O)CNc1nc2ccccc2n1CC(=O)NC12CC3CC(CC(C3)C1)C2 (stereo not drawn),-2.7*,-0.69,-6,-11,-5,-5,0.066*
CCN=C1S/C(=C\c2cn(CC)c3ccccc23)C(=O)N1CC,0.28,-1.8,-1,44,-14,-8,.
C=CCOC(=O)C1=C(C)NC(=S)C(C#N)(CC=C)C1c1ccccc1Cl (stereo not drawn),.,0.81,-5,.,-12,-2,.
COc1ccc(NC(=O)/C(Cl)=C(/Cl)S(=O)(=O)Cc2ccc(C)cc2)cn1,-3.8*,-1.1,-7,77,-11,14,?
O=C(O)CCN1C(=O)CC(N2C(=O)/C(=C/c3ccc(Cl)cc3)SC2=S)C1=O (stereo not drawn),-2*,-0.2,-5,-13,-11,-8,0.044*
O=c1oc2ccc3ccccc3c2cc1-c1nnc(-c2cccs2)o1,-3*,-0.0079,0,-5,7,1,?
Cc1cc(C)c(-n2c(SCCS(=O)(=O)c3ccc(F)cc3)n[nH]c2=O)c(C)c1,.,-0.95,4,.,2,-16,.
Cc1ccccc1-n1c(SCC(=O)N(C)C2CCS(=O)(=O)C2)nnc1-c1ccncc1 (stereo not drawn),0.57,-0.14,-11,3,-4,-5,.
O=c1oc(/C=C/c2ccccc2)nc2sc3c(c12)CCC3,-3.7*,.,4,-7,-7,-15,0.045*
O=C(CNc1ccc(Br)cc1)c1ccc(O)cc1,-0.032,0.35,-10,11,1,-9,.
O=C(O)CCCCCCC1C(=O)NC(=O)N1CCC(O)C1CCCCC1 (stereo not drawn),4*,-1.8,-5,-13,-15,-7,?
CN1CCN(C(=S)NC(=O)/C=C/c2ccccc2)CC1,-0.51,-0.82,6,4,-1,-3,.
CC(C)S(=O)(=O)C/C(N)=N/OC(=O)c1cc(Cl)cc(Cl)c1,.,0.11,-3,.,5,5,.
O=c1[nH]c2cc(Cl)ccc2n1-c1ccccc1,1.2,-1.4,-5,-25,-16,36,.
COc1ccc(-c2csc3ncnc(Cl)c23)cc1,-1.2,-0.25,-1,-11,-1,-2,.
CCC(NC(=O)NCc1ccc2c(c1)OCO2)(C(F)(F)F)C(F)(F)F,1.5*,0.046,4,-14,-9,4,0.086
COc1ccccc1OCc1ccc(C(=O)N(C)C)o1,.,0.34,3,-7,-4,-1,0.084
COc1cccc(C(=O)O/N=C(\C)c2cnccn2)c1,-3.6*,-0.18,1,4,2,-5,0.064*
O=C(Nc1cccc(S(=O)(=O)c2cccc(NC(=O)C3CC3)c2)c1)C1CC1,-0.8,.,-7,-7,-1,1,0.074
CCOC(=O)C1CCN(C(=O)Cc2ccc(C)cc2)CC1,-0.44,.,-2,-3,-9,-14,.
O=c1/c(=C\c2cccnc2)sc2nc3ccccc3n12,.,.,-6,-9,-28,1,.
O=C(O)c1cc2c(s1)-c1ccccc1OC2,.,0.22,6,12,-6,24,?
Cc1ccc(Cn2c(SCCN3CCCCC3)nc3c2c(=O)n(C)c(=O)n3C)cc1,0.14,.,-10,-17,-8,-10,.
COCC(C)NC(=O)CSc1nnc(-c2cccc(S(=O)(=O)N3CCCCC3)c2)o1 (stereo not drawn),0.064,-0.0059,-3,14,-5,-3,.
CCOC(=O)c1c(C)oc2c1c(C=NCc1ccccn1)c(O)c1ccccc12,.,-0.93,-8,5,-10,12,0.064*
SMILES,ROMK mod,KCC2 mod,RBBP9 inh,WT yeast gro inh,NCF1 inh,14-3-3 Bad PPI,ROMK hit retest
CCOC(=O)N1CCN(C(=O)c2ccc3c(=O)n(Cc4ccc(OC)cc4)c(=S)[nH]c3c2)CC1,-0.069,.,-7,18,-5,-8,.
CCCCCc1nc2ccccc2c(=O)n1N,.,.,-7,-6,5,-10,.
CCC(C)(C)c1ccc(Oc2cccc(C(=O)O)c2)cc1,.,2,-2,.,-20,-14,.
CN(C)C(CNc1ncnc2sc3c(c12)CCCCC3)c1ccco1 (stereo not drawn),0.079,-1.4,-2,4,-7,-4,.
CC(CCc1ccccc1)NC(=O)CN1CCN(c2ccccc2)CC1 (stereo not drawn),-2.9*,-0.28,-4,0,-8,-8,0.061*
O=C(Nc1ccc(Cl)cc1)N1N=CCC1c1ccccc1 (stereo not drawn),-3.1*,-1.3,-11,.,4,2,0.064*
O=C(O)c1cc(N/N=C/C=C/c2ccccc2[N+](=O)[O-])ccc1Cl,.,-0.17,2,.,-7,4,.
Cn1nnnc1SCCNCc1ccccc1OCc1ccc(F)cc1,-3.8*,-2.2,-3,17,-5,2,0.059*
N=c1n(Cc2ccccc2)c2ccccc2n1CC(O)c1ccco1 (stereo not drawn),-2.5*,.,-3,-5,-18,-3,0.061*
CCOc1cc(CNCCCN2CCOCC2)cc(Br)c1OCc1ccccc1Cl,-1.6*,0.25,-3,78,-21,0,?
Cc1ccccc1N(CC(=O)NC1CCCC1)C(=O)c1csnn1,1.3*,1.2,11,-5,5,0,?
CCc1nnc(NC(=O)CSc2nc3cc4c(cc3cc2C)OCCO4)s1,.,-0.51,-10,-3,-11,-14,.
COc1ccc(N(CC(=O)Nc2cc(C)ccc2C)S(=O)(=O)c2ccccc2[N+](=O)[O-])c(OC)c1,-0.17,-2.4,-13,-2,-6,-6,.
COc1cc(/C=N/NC(=O)c2cn(-c3cccc(C)n3)cn2)ccc1O,-0.59,-0.094,2,4,-12,-16,.
Cc1ccc(OC(=S)Nc2ccc(O)cc2)cc1,-5.1*,0.29,11,8,-3,-1,0.043*
COc1ccc(N(CC(=O)NCc2ccco2)S(=O)(=O)c2ccccc2)cc1,-0.48,1.4,-2,-11,-1,-4,.

# Source: PubChem BioAssay
